Laboratory results published in ChEMBL document CHEMBL1140666, “Synthesis and evaluation of alpha,beta-unsaturated alpha-aryl-substituted fosmidomycin analogues as DXR inhibitors” (Bioorg Med Chem Lett, 2007).

Test: Inhibition of Escherichia coli DXR
Method in brief: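 Recombinant E. coli DXR was used. Conversion of substrate DOXP to MEP was followed through the reaction's NADPH dependence, and IC50 was derived from this.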

Row | Compound | IC50 [µM]
1 | CC(=O)N(O)C/C=C(/c1ccc([N+](=O)[O-])cc1)P(=O)(O)O | 34
2 | CC(=O)N(O)C/C=C(/c1cccc([N+](=O)[O-])c1)P(=O)(O)O | > 30
3 | CC(=O)N(O)C/C=C(\Br)P(=O)(O)O | 0.45
4 | CC(=O)N(O)C/C=C(\c1ccc(Cl)c(Cl)c1)P(=O)(O)O | 5.5
5 | CC(=O)N(O)C/C=C(/c1cccs1)P(=O)(O)O | 42
6 | O=CN(O)CCC(c1ccc(Cl)c(Cl)c1)P(=O)(O)O (configuration not stated) | 0.059
7 | CC(=O)N(O)C/C=C(/c1ccsc1)P(=O)(O)O | > 30
8 | CC(=O)N(O)CCCP(=O)(O)O [FR-900098] | 0.032
9 | CC(=O)N(O)C/C=C(/c1ccccc1)P(=O)(O)O | > 30
10 | CC(=O)N(O)C/C=C(\c1ccc(C#N)cc1)P(=O)(O)O | 16
11 | CC(=O)N(O)C/C=C(\c1ccccc1)P(=O)(O)O | 5.7
12 | O=CN(O)CCCP(=O)(O)O [FOSMIDOMYCIN] | 0.034
